Source: PubChem BioAssay (Broad Institute)
T cruzi growth-1 = T. cruzi intracellular proliferation inhibitors, primary screen, cell-based, beta-gal Tulahuen parasites, NIH3T3 host, luminescence. inhibition, % at 8.34 µM. T. cruzi beta-gal in NIH3T3, GalScreen luminescence, 90 h. 77,000 compounds, 5.9% hits;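 active = mean inhibition above about 93%, with at least 55% of replicates each passing it, limit read from the data, passing the limit was not always enough; inconclusive = only one of those two conditions holds; inactive = neither condition holds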
GASC1 inh = inhibitors of GASC-1 (KDM4C) histone demethylase, primary screen, biochemical, single concentration HTS; inhibition, % at 12.5 µM; Lysine-specific demethylase 4C (Homo sapiens), Q9H3R0; GST-KDM4C 2-372, H3K9me3 peptide, LANCE TR-FRET; 96,000 compounds, 0.15% hits;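 active = mean replicate inhibition above about 25%, with at least 55% of replicates also reaching it, limit read from the data, passing the limit was not always enough; inconclusive = only one of those two conditions met; inactive = neither condition met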
Target sequence (Q9H3R0 2-372 limits assumed): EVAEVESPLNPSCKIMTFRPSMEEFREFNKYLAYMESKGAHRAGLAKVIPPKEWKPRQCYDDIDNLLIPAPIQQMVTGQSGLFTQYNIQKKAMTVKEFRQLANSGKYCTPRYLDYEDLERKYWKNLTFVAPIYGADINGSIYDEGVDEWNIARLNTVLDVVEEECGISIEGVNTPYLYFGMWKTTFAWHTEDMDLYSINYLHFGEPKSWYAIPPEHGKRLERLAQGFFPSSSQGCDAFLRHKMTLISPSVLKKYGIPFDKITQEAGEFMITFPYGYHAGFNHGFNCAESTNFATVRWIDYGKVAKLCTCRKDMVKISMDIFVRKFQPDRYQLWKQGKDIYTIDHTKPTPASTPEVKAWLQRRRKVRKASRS
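System: N-terminal GST-fused human GASC-1 (KDM4C) fragment, residues 2-372 / Amount: 10 nM GST-KDM4C in enzyme reaction / Also added: H3K9me3 peptide with Fe(II)/2OG / Times: 30 min demethylation and 1 h detection at room temperature / Signal: LANCE TR-FRET / Read-out basis: Fall in 671/618 emission ratio as inhibition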
IDH1 R132H inh = inhibitors of IDH1 R132H reductase, primary screen, biochemical, plate reader, single point | Isocitrate dehydrogenase [NADP] cytoplasmic (Homo sapiens), O75874 | diaphorase/resazurin fluorescence, 60 min | inhibition, % at 10 µM | 70,000 compounds, 0.18% hits | AID 624101, 2012; in the data active = inhibition above about 34%; inconclusive = no clear call, values can overlap the other calls; inactive = below about 11%;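 note: 0% = DMSO and 100% = no enzyme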
T cruzi growth-2 = T. cruzi intracellular proliferation inhibitors, confirmation, cell-based, NIH3T3 host, beta-gal parasite, luminescence, cherry-pick; shares compounds with T cruzi growth-1; T. cruzi beta-gal in NIH3T3, GalScreen luminescence, 90 h; inhibition, % at 8.35 µM; 5,600 compounds, 72% hits; AID 651739, 2012;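 active = mean replicate inhibition above about 95% and at least 55% of replicates individually reaching it, limit read from the data; inconclusive = only one of the two criteria is met; inactive = neither criterion is met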
T cruzi growth-3 = inhibitors of intracellular T. cruzi replication, confirmation, NIH3T3 host cells, beta-gal parasites, cherry-pick, set 2 | shares compounds with T cruzi growth-1 | T. cruzi beta-gal in NIH3T3, GalScreen luminescence, 90 h | inhibition, % at 2.09 µM | 5,600 compounds, 21% hits;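 active = mean inhibition above about 95%, with at least 55% of replicates also reaching it, limit read from the data; inconclusive = meets just one of the two conditions; inactive = meets neither condition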;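 note: plate controls were neutral control median for no effect and positive control median for full effect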
3T3 cytotox = cytotoxicity in mouse NIH/3T3 fibroblasts, confirmation, cytotoxicity control for T. cruzi proliferation inhibitor project, cell-based, cherry-pick, single point; shares compounds with T cruzi growth-1; NIH/3T3 viability, CellTiter-Glo ATP luminescence, 90 h; cytotoxicity (signal decrease), % at 8.35 µM; 5,600 compounds, 14% hits; AID 651742, 2012;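 active = mean signal decrease across replicates above about 35% based on untreated-well scatter, with enough replicates individually passing, limit read from the data; inconclusive = no rule stated though some were filed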;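 note: 0% = median of neutral control wells and 100% = median of positive control wells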
3T3 cytotox 2 = NIH/3T3 fibroblast cytotoxicity, confirmation, cytotoxicity control, cell-based, cherry-pick, single point, set 2; shares compounds with T cruzi growth-1; NIH/3T3 viability, CellTiter-Glo ATP luminescence, 90 h; inhibition, % at 24.9 µM; 5,600 compounds, 56% hits;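 active = mean loss of cell viability signal at or above a set limit, and enough replicates individually reaching it; inconclusive = meets only the mean limit or only the replicate share; inactive = meets neither condition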;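 note: 0% = median of neutral control wells and 100% = median of positive control wells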
Starred values were filed as active, the others as inactive; ? = inconclusive; . = not tested or not shown. Only a selection was taken, and hits are over-represented in it overall.

SMILES	T cruzi growth-1	GASC1 inh	IDH1 R132H inh	T cruzi growth-2	T cruzi growth-3	3T3 cytotox	3T3 cytotox 2
COc1cccc(-c2ccc3c(c2)O[C@H](CN(C)C(=O)c2ccccc2F)[C@H](C)CN([C@H](C)CO)S3(=O)=O)c1	108*	-1	1	105*	77	45*	74*
C[C@H](O)C#Cc1ccc2c(c1)O[C@@H](CN(C)C(=O)C1CC1)[C@@H](C)CN([C@H](C)CO)S2(=O)=O	-1	-2	0	.	.	.	.
C[C@@H]1CCCCO[C@H](CN(C)S(=O)(=O)c2ccccc2)[C@H](C)CN([C@H](C)CO)C(=O)c2cc(NC(=O)Nc3ccccc3)ccc2O1	103*	.	3	113*	61	18	34*
CN(C)C(=O)[C@H]1[C@H](CO)[C@H]2Cn3c(cccc3=O)[C@@H]1N2CC1CCCC1	.	2	.	.	.	.	.
C[C@@H](NC(=O)C[C@H]1CC[C@H]2[C@@H](COC[C@H](O)CN2Cc2ccc(C(F)(F)F)cc2)O1)c1ccccc1	73	1	.	.	.	.	.
COc1ccc(NC(=O)Nc2ccc3c(c2)C(=O)N([C@H](C)CO)C[C@@H](C)[C@@H](CN(C)Cc2ccc(C(F)(F)F)cc2)OCCCC[C@H](C)O3)cc1	100*	0	.	85	108*	18	-4
O=C(CSc1nnnn1-c1ccc(F)cc1)c1ccc(O)c(O)c1	.	.	-1	.	.	.	.
C[C@H]1CCCCO[C@@H](CN(C)Cc2ccc3c(c2)OCO3)[C@@H](C)CN([C@@H](C)CO)C(=O)c2cc(NC(=O)Nc3ccc(C(F)(F)F)cc3)ccc2O1	121*	-1	1	91	116*	47*	105*
C[C@@H]1CCCCO[C@H](CN(C)Cc2ccncc2)[C@H](C)CN([C@@H](C)CO)C(=O)c2cc(NC(=O)Nc3cccc4ccccc34)ccc2O1	74	-1	0	.	.	.	.
C[C@H](CO)N1C[C@H](C)[C@@H](CN(C)CC2CCCC2)Oc2cc(C#CC3CC3)ccc2S1(=O)=O	?	-1	0	104*	94	7	105*
C[C@H](CO)N1C[C@H](C)[C@H](CN(C)S(=O)(=O)c2ccc(Cl)cc2)OCc2cnnn2CCCC1=O	?	-1	-1	-13	-14	-6	15
O=C(Nc1cc(Cl)ccc1Cl)C1CN(S(=O)(=O)c2ccccc2)CCN1S(=O)(=O)c1ccccc1 (configuration not stated)	.	.	0	.	.	.	.
CCS(=O)(=O)N1CCCCN2[C@H](CO)[C@H](c3ccc(-c4ccccc4)cc3)[C@H]2C1	84	0	.	.	.	.	.
CC(C)NC(=O)Nc1ccc2c(c1)C(=O)N([C@@H](C)CO)C[C@H](C)[C@@H](CN(C)S(=O)(=O)c1ccccc1)O2	-4	3	1	.	.	.	.
CC1(C)CC[C@]2(C(=O)O)CC[C@]3(C)C(=CCC4[C@@]5(C)CC[C@H](O[C@@H]6O[C@H](C(=O)O)[C@@H](O[C@@H]7O[C@H](CO)[C@@H](O)[C@H](O)[C@H]7O)[C@H](O)[C@H]6O[C@@H]6O[C@H](CO)[C@@H](O)[C@H](O)[C@H]6O)C(C)(C)C5CC[C@]43C)C2C1 (some centres not stated)	.	.	0	.	.	.	.
COc1ccc(NC(=O)Nc2ccc3c(c2)C(=O)N([C@H](C)CO)C[C@H](C)[C@H](CN(C)C(=O)Nc2ccc(C(F)(F)F)cc2)OCCCC[C@@H](C)O3)cc1	.	-1	1	.	.	.	.
C/C=C/c1cnc2c(c1)C(=O)N([C@H](C)CO)C[C@@H](C)[C@@H](CN(C)C(=O)C1CCC1)O2	13	0	0	.	.	.	.
COc1ccc(S(=O)(=O)Nc2ccc3c(c2)CC(=O)N([C@H](C)CO)C[C@@H](C)[C@H](CN(C)Cc2ccccc2)O3)cc1	104*	-1	0	109*	99*	-4	7
COc1ccc(-c2ccc3c(c2)O[C@H](CN(C)Cc2cccnc2)[C@H](C)CN([C@@H](C)CO)S3(=O)=O)cc1	.	0	0	.	.	.	.
CO[C@H]1CN(C)C(=O)c2cc(NC(=O)CC(F)(F)F)ccc2OC[C@H](C)N(C(C)=O)C[C@@H]1C	.	2	.	.	.	.	.
CNC(=O)C[C@@H]1CC[C@@H]2[C@H](COc3ccc(NS(=O)(=O)c4ccc(F)cc4)cc3C(=O)N2C)O1	-17	1	.	.	.	.	.
CNC[C@@H]1Oc2ccc(NS(=O)(=O)c3ccc(Cl)cc3)cc2C(=O)N([C@@H](C)CO)C[C@@H]1C	.	0	5	.	.	.	.
COc1ccc(NC(=O)Nc2ccc3c(c2)C(=O)N([C@@H](C)CO)C[C@H](C)[C@@H](CN(C)Cc2ccc(Cl)c(Cl)c2)OCCCC[C@@H](C)O3)cc1	126*	-1	0	102*	114*	-5	28
C[C@@H]1CN([C@@H](C)CO)C(=O)c2cc(NC(=O)Nc3ccc(C(F)(F)F)cc3)ccc2O[C@H]1CN(C)Cc1ccncc1	.	-1	.	.	.	.	.
COc1cccc(-c2ccc([C@H]3[C@@H](CO)N4CCCCN(C(=O)c5ccc6c(c5)OCO6)C[C@H]34)cc2)c1	110*	1	.	105*	87	33	106*
SMILES	T cruzi growth-1	GASC1 inh	IDH1 R132H inh	T cruzi growth-2	T cruzi growth-3	3T3 cytotox	3T3 cytotox 2
CN(C)CC(=O)N1CCCCN2[C@H](CO)[C@H](c3ccc(-c4cccnc4)cc3)[C@H]2C1	108*	0	.	70	1	-6	2
Cc1ccc(S(=O)(=O)N(C)C[C@@H]2Oc3ncc(-c4cccc(C(F)(F)F)c4)cc3C(=O)N([C@H](C)CO)C[C@@H]2C)cc1	126*	-3	1	106*	63	48*	43*
C[C@H]1CN([C@@H](C)CO)S(=O)(=O)c2ccc(-c3ccccc3)cc2O[C@H]1CN(C)Cc1cccc(F)c1	119*	0	.	94	102*	25	107*
C[C@@H]1CN([C@H](C)CO)C(=O)Cc2cc(NC(=O)c3ccncc3)ccc2O[C@@H]1CN(C)Cc1ccc(Oc2ccccc2)cc1	76	-1	-1	.	.	.	.
C[C@@H]1CN([C@H](C)CO)C(=O)Cc2cc(NC(=O)C3CC3)ccc2O[C@@H]1CN(C)Cc1ccc(C(F)(F)F)cc1	-34	0	-1	.	.	.	.
O=C(C[C@@H]1CC[C@@H](NC(=O)Cc2cccnc2)[C@H](CO)O1)NCc1ccc2c(c1)OCO2	-3	-1	0	.	.	.	.
C[C@H]1CN([C@@H](C)CO)C(=O)c2cccc(NC(=O)c3ccc(-c4nccs4)cc3)c2O[C@H]1CN(C)Cc1ccc(C(F)(F)F)cc1	81	1	.	.	.	.	.
C[C@@H]1CN([C@H](C)CO)C(=O)c2cc(C#Cc3ccccc3F)cnc2O[C@H]1CN(C)C(=O)Cc1ccncc1	97	-1	.	.	.	.	.
